Where two headings read alike, the source gives them in different places.
What was measured:
[1] = tested on: MCF-7 (human breast adenocarcinoma) cells; experiment: Antiproliferative activity, LDH release assay, MCF-7; type: cell-based; conditions: MCF7, 48 h, read-out: IC50 (μM) ± SD MCF-7
Procedure, shortened: (§1)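 Cells were kept in RPMI-1640 with 10% heat-inactivated FBS and penicillin/streptomycin at 37 °C in 5% CO2. They were seeded at 1 × 10^4 per well, grown 18 h, then exposed to graded concentrations for 48 h, with doxorubicin as positive control. LDH was read in supernatant and in Triton X-100 lysate by kinetic A340 over 1 min, using pH 7.5 phosphate with 4.6 mM pyruvate and 0.4 mg mL−1 NADH. % release = released/total. Three experiments in triplicate; IC50 by probit analysis.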

[2] = tested on: HCT-116 (human colorectal carcinoma) cells; experiment: Antiproliferative activity, LDH release assay, HCT-116; type: cell-based; conditions: HCT-116, 48 h, read-out: IC50 (μM) ± SD HCT-116
Procedure, shortened: as §1

[3] = tested on: BJ-1 normal human skin fibroblast cells; experiment: Cytotoxicity on normal cells, LDH release assay, BJ-1; type: cell-based; conditions: for IC50: Homo sapiens, Skin fibroblast, 48 h, read-out: IC50 (μM) ± SD BJ-1; for toxic activity on healthy cells BJ-1: BJ-1 normal cells, LDH assay
Procedure, shortened: as §1

[4] = molecular target: epidermal growth factor receptor (EGFR) (Homo sapiens, UniProt P00533); experiment: EGFR kinase inhibition assay; type: biochemical
Chain of epidermal growth factor receptor (EGFR) (P00533 25-1210): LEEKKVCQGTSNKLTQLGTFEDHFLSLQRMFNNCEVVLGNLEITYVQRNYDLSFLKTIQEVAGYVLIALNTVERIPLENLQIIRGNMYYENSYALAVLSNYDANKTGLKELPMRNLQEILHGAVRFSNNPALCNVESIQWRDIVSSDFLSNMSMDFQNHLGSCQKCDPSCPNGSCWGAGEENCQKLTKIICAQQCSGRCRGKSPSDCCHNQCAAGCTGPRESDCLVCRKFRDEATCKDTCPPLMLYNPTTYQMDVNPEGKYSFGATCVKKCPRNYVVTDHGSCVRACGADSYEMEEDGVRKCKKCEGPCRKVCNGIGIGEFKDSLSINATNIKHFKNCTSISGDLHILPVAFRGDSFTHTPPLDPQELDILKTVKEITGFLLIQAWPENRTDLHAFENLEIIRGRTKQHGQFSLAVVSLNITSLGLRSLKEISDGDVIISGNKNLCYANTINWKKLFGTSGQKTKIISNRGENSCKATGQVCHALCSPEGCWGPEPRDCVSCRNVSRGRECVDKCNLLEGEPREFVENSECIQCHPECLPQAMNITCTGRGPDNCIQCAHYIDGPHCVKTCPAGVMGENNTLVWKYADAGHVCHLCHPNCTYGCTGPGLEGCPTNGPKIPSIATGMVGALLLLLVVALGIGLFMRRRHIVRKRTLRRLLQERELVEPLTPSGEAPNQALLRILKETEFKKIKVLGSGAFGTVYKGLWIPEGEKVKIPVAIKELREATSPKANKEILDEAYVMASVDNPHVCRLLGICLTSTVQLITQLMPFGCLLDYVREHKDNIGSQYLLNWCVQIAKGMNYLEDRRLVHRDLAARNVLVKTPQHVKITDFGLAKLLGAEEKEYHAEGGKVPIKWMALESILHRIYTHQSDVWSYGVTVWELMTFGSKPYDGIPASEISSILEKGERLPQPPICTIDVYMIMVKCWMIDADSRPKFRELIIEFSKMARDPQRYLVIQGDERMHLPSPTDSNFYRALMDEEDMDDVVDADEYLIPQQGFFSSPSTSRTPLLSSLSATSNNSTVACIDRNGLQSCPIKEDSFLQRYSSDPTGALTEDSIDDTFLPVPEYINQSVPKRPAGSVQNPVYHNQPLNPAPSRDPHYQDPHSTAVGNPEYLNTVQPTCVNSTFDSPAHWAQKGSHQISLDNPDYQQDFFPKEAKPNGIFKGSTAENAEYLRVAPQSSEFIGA

[5] = molecular target: histone deacetylase 1 (HDAC1) (Homo sapiens, UniProt Q13547); experiment: Fluorogenic HDAC1 inhibition assay; type: biochemical
Chain of histone deacetylase 1 (HDAC1) (Q13547 whole entry): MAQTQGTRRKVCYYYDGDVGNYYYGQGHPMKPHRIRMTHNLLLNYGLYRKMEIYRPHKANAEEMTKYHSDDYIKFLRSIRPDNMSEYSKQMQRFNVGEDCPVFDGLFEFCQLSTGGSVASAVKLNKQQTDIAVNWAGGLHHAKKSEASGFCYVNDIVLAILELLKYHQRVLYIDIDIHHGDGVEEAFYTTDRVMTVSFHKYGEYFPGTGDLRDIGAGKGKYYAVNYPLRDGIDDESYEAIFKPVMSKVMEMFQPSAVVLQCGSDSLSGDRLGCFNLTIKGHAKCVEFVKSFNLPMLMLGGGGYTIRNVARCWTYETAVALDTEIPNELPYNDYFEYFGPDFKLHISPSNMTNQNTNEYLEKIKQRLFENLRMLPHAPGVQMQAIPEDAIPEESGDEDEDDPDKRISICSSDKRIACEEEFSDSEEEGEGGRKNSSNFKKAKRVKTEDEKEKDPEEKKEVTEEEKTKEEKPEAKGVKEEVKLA

[6] = molecular target: ERK1 (extracellular signal-regulated kinase 1) (Homo sapiens, UniProt P27361); experiment: ERK1 kinase assay; type: biochemical
Chain of ERK1 (extracellular signal-regulated kinase 1) (P27361 whole entry): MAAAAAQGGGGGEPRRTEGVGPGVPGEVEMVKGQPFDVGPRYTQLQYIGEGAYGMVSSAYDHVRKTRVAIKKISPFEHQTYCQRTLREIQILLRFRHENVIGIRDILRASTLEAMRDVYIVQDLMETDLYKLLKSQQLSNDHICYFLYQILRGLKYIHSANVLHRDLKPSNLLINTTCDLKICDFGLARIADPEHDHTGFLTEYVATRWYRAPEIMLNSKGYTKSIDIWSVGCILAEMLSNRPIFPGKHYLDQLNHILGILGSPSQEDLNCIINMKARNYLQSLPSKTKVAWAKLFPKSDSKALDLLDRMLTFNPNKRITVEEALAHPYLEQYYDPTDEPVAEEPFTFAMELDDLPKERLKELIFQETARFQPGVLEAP

MCF-7 cells [7] = experiment: Cell-cycle analysis by flow cytometry; type: cell-based, human; conditions: MCF-7, 48 h; control 10.98%
MCF-7 cells [8] = experiment: Apoptosis assay, Annexin V-FITC/PI flow cytometry; type: cell-based, human; conditions: MCF-7, 48 h
[9] = tested on: Ehrlich ascites carcinoma (EAC) cells; experiment: Ehrlich ascites carcinoma; type: in vivo, female BALB/c mice; conditions: EAC-bearing mice; for total volume of collected ascitic fluid: i.p. 2 mg kg^−1 twice weekly × 2 weeks; for Avg. volume of ascitic fluid (mL) [packed cell volume] / Viable cell count (×10^6 cells per mL) / Cell-growth inhibition (%): i.p. 2 mg kg^−1 × 2 weeks; for Avg. volume of ascitic fluid (mL) [packed cell volume]: EAC control 10.5; for Viable cell count (×10^6 cells per mL): trypan blue, EAC control 33; for Cell-growth inhibition (%): vs EAC control viable cell count
Procedure, shortened: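 Female BALB/c mice (25 ± 3 g) received 1 × 10^6 EAC cells i.p. in 100 μL PBS (>95% trypan-blue viability). On day 3, mice were grouped (n = 8). Dosing was i.p.: test compound 2 mg kg−1 twice weekly × 2 weeks, DMSO vehicle, or doxorubicin 2 mg kg−1 once weekly. Endpoint: ascitic volume measured, fluid spun 1200×g for 10 min, viable cells counted by 0.4% trypan blue on a hemocytometer. Growth inhibition = (control − treated)/control × 100.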

[10] = tested on: Ehrlich solid carcinoma (ESC); experiment: Ehrlich solid carcinoma; type: in vivo, male BALB-c mice; conditions: intratumoral 2 mg kg^−1, two doses weekly for two weeks

| SMILES | IC50 [1] [µM] | IC50 [2] [µM] | IC50 [3] [µM] | other results |
| --- | --- | --- | --- | --- |
| COc1ccc(N=Nc2sc(=NN=C(C)c3c(O)c4ccccc4oc3=O)[nH]c2C)cc1 [3a, 4-Hydroxy-3-(-1-((-5-(-(4-methoxyphenyl)diazenyl)-4-methylthiazol-2(3H)-ylidene) hydrazono)ethyl)-2H-chromen-2-one] | 3.1 ± 0.1 | 3.2 ± 0.1 | 24.8 ± 2.1 | – |
| COc1ccc(N=Nc2sc(=NN=C(C)c3c(O)c4ccccc4oc3=O)n(C)c2C)cc1 [3b, 4-Hydroxy-3-(-1-((-5-(-(4-methoxyphenyl)diazenyl)-3,4-dimethylthiazol-2(3H)-ylidene) hydrazono)ethyl)-2H-chromen-2-one] | 5 ± 0.2 | 2.6 ± 0.1 | 27 ± 2.2 | – |
| CCn1c(C)c(N=Nc2ccc(OC)cc2)sc1=NN=C(C)c1c(O)c2ccccc2oc1=O [3c, 3-(1-((-3-Ethyl-5-(-(4-methoxyphenyl)diazenyl)-4-methylthiazol-2(3H)-ylidene) hydrazono)ethyl)-4-hydroxy-2H-chromen-2-one] | 2.6 ± 0.1 | 3.1 ± 0.1 | 27 ± 2.1 | – |
| CC(=NN=c1[nH]c(C)c(N=Nc2ccc([N+](=O)[O-])cc2[N+](=O)[O-])s1)c1c(O)c2ccccc2oc1=O [3d, 3-(-1-((-5-(-(2,4-Dinitrophenyl)diazenyl)-4-methylthiazol-2(3H)-ylidene)hydrazono)ethyl)-4-hydroxy-2H-chromen-2-one] | 5.1 ± 0.2 | 2.8 ± 0.1 | 26.7 ± 2.3 | – |
| CCn1c(C)c(N=Nc2ccc([N+](=O)[O-])cc2[N+](=O)[O-])sc1=NN=C(C)c1c(O)c2ccccc2oc1=O [3f, 3-(-1-((-5-(-(2,4-Dinitrophenyl)diazenyl)-3-ethyl-4-methylthiazol-2(3H)-ylidene)hydrazono)ethyl)-4-hydroxy-2H-chromen-2-one] | 2.6 ± 0.1 | 2.9 ± 0.2 | 25.6 ± 2.5 | – |
| CC(=NN=c1[nH]c(C)c(N=Nc2ccc(F)cc2)s1)c1c(O)c2ccccc2oc1=O [3g, 3-(-1-((-5-(-(4-Fluorophenyl)diazenyl)-4-methylthiazol-2(3H)-ylidene)hydrazono)ethyl)-4-hydroxy-2H-chromen-2-one] | 2.9 ± 0.2 | 2.8 ± 0.2 | 30.6 ± 3.3 | – |
| CC(=NN=c1sc(N=Nc2ccc(F)cc2)c(C)n1C)c1c(O)c2ccccc2oc1=O [3h, 3-(-1-((-5-(-(4-Fluorophenyl)diazenyl)-3,4-dimethylthiazol-2(3H)-ylidene)hydrazono)ethyl)-4-hydroxy-2H-chromen-2-one] | 2.8 ± 0.2 | 3 ± 0.2 | 27.5 ± 2.5 | – |
| CCn1c(C)c(N=Nc2ccc(F)cc2)sc1=NN=C(C)c1c(O)c2ccccc2oc1=O [3i, 3-(-1-((-3-Ethyl-5-(-(4-fluorophenyl)diazenyl)-4-methylthiazol-2(3H)-ylidene)hydrazono)ethyl)-4-hydroxy-2H-chromen-2-one] | 3 ± 0.1 | 3.1 ± 0.2 | 34.3 ± 2.5 | – |
| CC(=NN=c1[nH]c(C)c(N=Nc2ccc(Cl)cc2)s1)c1c(O)c2ccccc2oc1=O [3j, 3-(-1-((-5-(-(4-Chlorophenyl)diazenyl)-4-methylthiazol-2(3H)-ylidene)hydrazono)ethyl)-4-hydroxy-2H-chromen-2-one] | 3.1 ± 0.2 | 12.7 ± 1.2 | 27 ± 2.3 | – |
| CC(=NN=c1sc(N=Nc2ccc(Cl)cc2)c(C)n1C)c1c(O)c2ccccc2oc1=O [3k, 3-(-1-((-5-(-(4-Chlorophenyl)diazenyl)-3,4-dimethylthiazol-2(3H)-ylidene)hydrazono)ethyl)-4-hydroxy-2H-chromen-2-one] | 5.4 ± 0.3 | 11.6 ± 1.1 | 25.8 ± 2.1 | – |
| CCn1c(C)c(N=Nc2ccc(Cl)cc2)sc1=NN=C(C)c1c(O)c2ccccc2oc1=O [3l, 3-(-1-((-5-(-(4-Chlorophenyl)diazenyl)-3-ethyl-4-methylthiazol-2(3H)-ylidene)hydrazono)ethyl)-4-hydroxy-2H-chromen-2-one] | 4.8 ± 0.3 | 2.8 ± 0.1 | 26.2 ± 2.4 | – |
| CC(=NN=c1[nH]c(C)c(N=Nc2ccc(Br)cc2)s1)c1c(O)c2ccccc2oc1=O [3m, 3-(-1-((-5-(-(4-Bromophenyl)diazenyl)-4-methylthiazol-2(3H)-ylidene)hydrazono)ethyl)-4-hydroxy-2H-chromen-2-one] | 12.7 ± 1.1 | 33.8 ± 3.1 | > 500 | toxic activity on healthy cells BJ-1 [3]: non-significant toxic activities; IC50 [4]: 0.08 ± 0.003 µM; IC50 [5]: 1.01 ± 0.034 µM; IC50 [6]: 0.339 ± 0.013 µM; cells in the G2/M phase (MCF-7 cells [7]): 29.71%; late apoptosis (MCF-7 cells [8]; control 0.14%): 5.57%; early apoptosis (MCF-7 cells [8]; control 0.61%): 14.67%; necrosis (MCF-7 cells [8]; control 2.16%): 3.51%; total volume of collected ascitic fluid [9]: significant reduction; Avg. volume of ascitic fluid (mL) [packed cell volume] [9]: 6 mL; Viable cell count (×10^6 cells per mL) [9]: 13 ×10^6 cells per mL; Cell-growth inhibition (%) [9]: 60.61%; tumor volume of Ehrlich solid carcinoma [10]: reduced to a level comparable to that of the doxorubicin group |
| CC(=NN=c1sc(N=Nc2ccc(Br)cc2)c(C)n1C)c1c(O)c2ccccc2oc1=O [3n, 3-(-1-((-5-(-(4-Bromophenyl)diazenyl)-3,4-dimethylthiazol-2(3H)-ylidene)hydrazono)ethyl)-4-hydroxy-2H-chromen-2-one] | 12.3 ± 1.2 | 31.8 ± 3.3 | > 500 | toxic activity on healthy cells BJ-1 [3]: non-significant toxic activities; IC50 [4]: 0.35 ± 0.011 µM; IC50 [5]: 3.88 ± 0.131 µM; total volume of collected ascitic fluid [9]: significant reduction; Avg. volume of ascitic fluid (mL) [packed cell volume] [9]: 8 mL; Viable cell count (×10^6 cells per mL) [9]: 22 ×10^6 cells per mL; Cell-growth inhibition (%) [9]: 33.33%; tumor volume of Ehrlich solid carcinoma [10]: more significant in the group administered with compound 3m than in the group administered with compound 3n |
| CCn1c(C)c(N=Nc2ccc(Br)cc2)sc1=NN=C(C)c1c(O)c2ccccc2oc1=O [3o, 3-(-1-((-5-(-(4-Bromophenyl)diazenyl)-3-ethyl-4-methylthiazol-2(3H)-ylidene)hydrazono)ethyl)-4-hydroxy-2H-chromen-2-one] | 22.9 ± 2.3 | 29.8 ± 2.5 | > 500 | toxic activity on healthy cells BJ-1 [3]: non-significant toxic activities |
| COc1cccc2c1C(=O)c1c(O)c3c(c(O)c1C2=O)C[C@@](O)(C(=O)CO)C[C@@H]3O[C@H]1C[C@H](N)[C@H](O)[C@H](C)O1 [Doxorubicin, reference compound] | 5.6 ± 0.3 | 6.5 ± 0.5 | 32.1 ± 3.1 | Avg. volume of ascitic fluid (mL) [packed cell volume] [9]: 4 mL; Viable cell count (×10^6 cells per mL) [9]: 9 ×10^6 cells per mL; Cell-growth inhibition (%) [9]: 72.72% |
| Cc1cc(Nc2ncc3c(n2)N(C)C(=O)N(c2cc(NC(=O)c4cccc(C(F)(F)F)c4)ccc2C)C3)n(C)n1 [pluripotin, reference compound] | – | – | – | IC50 ([6]; read-out: ERK inhibition IC50): 0.171 ± 0.006 µM |
